# Test results published in ChEMBL document CHEMBL1135682, “Synthesis and antimycobacterial activity of pyrazine and quinoxaline derivatives” (J Med Chem, 2002).
# How the values were obtained:
# [1] = Partition coefficient was evaluated using method of Morgiuchi et al; format: physicochemical; details: octanol/water; read-out: mLog P
# [2] = Minimum inhibitory concentration against MAC NJ211 using Middlebrook 7H9 with glycerol and OADC enrichment; format: functional; details: Mycobacterium avium
# How it was run: (§1)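 Run in-house in Middlebrook 7H9 broth with glycerol and OADC enrichment, pH 6.6, against Mtb H37Ra or M. avium; the M. avium strains came from the National Jewish Center, Denver. Ethambutol served as a reference drug. The read-out is the MIC.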
# [3] = Minimum inhibitory concentration against Mtb H37Ra using Middlebrook 7H9 with glycerol and OADC enrichment; format: functional; details: Mycobacterium tuberculosis; how it was run: as §1
# [4] = Minimum inhibitory concentration against Mtb H37Rv using Middlebrook 7H9 with glycerol and OADC enrichment; format: functional; details: Mycobacterium tuberculosis
SMILES,logP [1],MIC [2] [µg/mL],MIC [3] [µg/mL],MIC [4] [µg/mL]
O=C(OCc1ccccc1)c1cnccn1,0.94,> 128,16,> 6.25
O=C(O)c1cnc2ccccc2n1,,> 128,> 128,
NNC(=O)c1cnc2ccccc2n1,0.16,> 128,64,> 6.25
CC(=O)Oc1ccc(COC(=O)c2ccccc2)cc1,3.38,128,16,> 6.25
CC(=O)Oc1ccc(COC(=O)c2cnc3ccccc3n2)cc1,2.15,16,0.5,6.25
O=C(OCc1ccc([N+](=O)[O-])cc1)c1cnc2ccccc2n1,2.27,> 128,> 128,> 6.25
CCCOC(=O)c1cnc2ccccc2n1,1.41,128,64,6.25
CCCCCCCCOC(=O)c1cnc2ccccc2n1,2.61,128,128,> 6.25
CC(=O)OCc1ccc([N+](=O)[O-])cc1,2.02,> 128,> 128,> 6.25
COC(=O)c1cnc2ccccc2n1,0.84,> 128,> 128,> 6.25
CCCCCCC(C)OC(=O)c1cnc2ccccc2n1 (configuration not stated),2.7,128,64,> 6.25
CC(=O)Oc1ccc(COC(=O)c2cnccn2)cc1,0.92,16,< 0.25,6.25
O=C(OCc1ccccc1[N+](=O)[O-])c1cnccn1,0.99,> 128,64,> 6.25
O=C(OCc1ccccc1[N+](=O)[O-])c1cnc2ccccc2n1,2.27,> 128,> 128,> 6.25
CC(=O)OCc1ccc(OC(C)=O)cc1,2.03,128,8,
O=C(OCc1ccc([N+](=O)[O-])cc1)c1ccccc1,3.45,,,> 6.25
O=C(OCc1ccc(C(F)(F)F)cc1)c1cnccn1,1.87,> 128,128,> 6.25
O=C(OCc1ccc([N+](=O)[O-])cc1)c1cnccn1,0.99,> 128,128,6.25
O=C(OCc1ccc([N+](=O)[O-])cc1)c1ccccn1,2.29,> 128,128,> 6.25
NC(=O)c1cnc2ccccc2n1,0.13,> 128,> 128,> 6.25
O=C(O)c1cnccn1 [PYRAZINOIC ACID],,> 128,64,
